The source of these data is ChEMBL document CHEMBL1129982, “Structure-activity relationships in a series of orally active gamma-hydroxy butenolide endothelin antagonists” (J Med Chem, 1997).

Bounds are passed on as bounds.

The subject of one data set is Rattus norvegicus. The experiment in a line: In vivo effect at 10 mg/kg on MABP in anesthetized ganglionic-blocked rats versus ET-1 (0.3 nmol/kg, iv) baseline. The class given is functional. Put shortly: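 Rats dosed orally by gavage at 10 mg/kg. Ganglionic blockade with mecamylamine given 15 min later (baseline MABP 80–90 mmHg). ET-1 challenge (0.3 nmol/kg iv) 15 min after that. Reduction of the peak pressor response, about 5 min post ET-1, scored against vehicle-treated controls.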

In data set [1] the target is T1, Endothelin receptor type B (Homo sapiens, UniProt P24530).
T1 sequence (P24530 whole entry): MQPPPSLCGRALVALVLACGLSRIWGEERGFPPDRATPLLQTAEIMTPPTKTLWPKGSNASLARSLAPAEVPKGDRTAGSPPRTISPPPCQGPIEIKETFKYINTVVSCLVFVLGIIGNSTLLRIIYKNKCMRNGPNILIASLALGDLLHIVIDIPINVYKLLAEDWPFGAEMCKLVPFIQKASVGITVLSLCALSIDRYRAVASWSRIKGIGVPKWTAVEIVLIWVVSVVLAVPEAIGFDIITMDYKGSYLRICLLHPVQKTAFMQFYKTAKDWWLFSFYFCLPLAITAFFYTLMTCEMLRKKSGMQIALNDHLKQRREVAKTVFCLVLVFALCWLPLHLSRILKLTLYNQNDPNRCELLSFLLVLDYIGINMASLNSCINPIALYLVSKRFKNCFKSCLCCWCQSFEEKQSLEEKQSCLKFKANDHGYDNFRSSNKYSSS
Nature of the data set: Inhibition of Endothelin B receptor mediated (ET-3) release of arachidonic acid from human cloned receptors expressed in CHO-K1 cells. The class given is cell-based. In a few lines: (§1)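 Arachidonic acid release assay. ETA: rabbit renal artery vascular smooth muscle cells stimulated with ET-1. ETB: recombinant human receptors in CHO-K1 cells stimulated with ET-3.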

Data set [2] deals with T1, Endothelin receptor type B. The experiment in a line: Inhibition of Endothelin B receptor mediated (ET-3) release of arachidonic acid from human cloned receptors / CHO-K1 cells; In active. The class given is cell-based. Put shortly:
as §1

Data set [3] concerns the target T1, Endothelin receptor type B. The experiment in a line: Binding affinity against human cloned Endothelin B receptor expressed in CHO-K1 cells. The format is cell-based. Put shortly:
(§2)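 Radioligand binding to cloned human ETA (Ltk⁻ cells) and ETB (CHO-K1 cells) receptors. […] Selectivity expressed as ETB IC50/ETA IC50.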

In a further data set the target is T2, Endothelin-1 receptor (Homo sapiens, UniProt P25101).
T2 sequence (P25101 whole entry): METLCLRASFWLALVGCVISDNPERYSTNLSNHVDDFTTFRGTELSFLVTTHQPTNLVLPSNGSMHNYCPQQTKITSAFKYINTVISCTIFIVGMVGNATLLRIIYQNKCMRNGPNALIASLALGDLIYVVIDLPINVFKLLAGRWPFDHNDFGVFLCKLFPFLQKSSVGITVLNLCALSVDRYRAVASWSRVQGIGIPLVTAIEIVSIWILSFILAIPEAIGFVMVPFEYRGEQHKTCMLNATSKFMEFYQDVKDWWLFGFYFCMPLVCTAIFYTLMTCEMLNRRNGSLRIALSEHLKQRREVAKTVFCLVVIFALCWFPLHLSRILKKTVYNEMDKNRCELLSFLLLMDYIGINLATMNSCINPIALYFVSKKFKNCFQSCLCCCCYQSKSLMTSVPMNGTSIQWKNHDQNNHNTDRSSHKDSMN
Nature of the data set: Binding affinity against human cloned endothelin A receptor expressed in LTK-cells. The class given is cell-based. In a few lines:
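Radioligand binding to cloned human ETA (Ltk⁻ cells) and ETB (CHO-K1 cells) receptors. Selectivity expressed as ETB IC50/ETA IC50.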

Data set [4] deals with Endothelin receptor, ET-A/ET-B (Homo sapiens) (UniProt P24530+P25101). Nature of the data set: Selectivity of compound on ET B with respect to ET A receptor. The class given is protein assay. In a few lines: as §2
Data set [5] in a line: Area under the concentration-time curve from time zero to infinity after intravenous administration of 2.5 mg/kg in dogs. The format is ADME, organism-based, Canis lupus familiaris. On the set-up: dose 2.5 mg/kg, route intravenous. To be noted: dog, in vivo. Put shortly: (§3)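 Four male beagle dogs, fed, single 2.5 mg/kg iv dose within a three-way crossover. Serial heparinized plasma sampled to 24 h. Drug recovered by reverse-phase solid-phase extraction and measured by HPLC with fluorescence detection (ex 312, em 430 nm); LOQ 10 ng/mL.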

Data set [6] is described as follows: Area under the concentration-time curve from time zero to infinity in oral (5 mg/kg) fasted dogs. The class given is ADME, organism-based, Canis lupus familiaris. The settings on record: dog, in vivo. In a few lines:
(§4)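 Three-way crossover in four male beagles: single 2.5 mg/kg iv dose (fed) or 5 mg/kg oral capsule, fed or fasted. Serial heparinized plasma taken up to 24 h. Drug isolated by reverse-phase SPE, quantified by C18 HPLC with fluorescence (ex 312, em 430 nm), LOQ 10 ng/mL. Noncompartmental analysis. […] AUC by trapezoidal rule extrapolated to infinity. F from dose-normalized po/iv AUC ratio.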

A short description of data set [7]: Area under the concentration-time curve from time zero to infinity in oral (5 mg/kg) fed dogs. The format is ADME, organism-based, Canis lupus familiaris. To be noted: dog, in vivo. In a few lines:
as §4

Data set [8] is described as follows: Maximum observed concentration in oral (5 mg/kg) fasted dogs. The format is ADME, organism-based, Canis lupus familiaris. On the set-up: dose 5 mg/kg, route oral. To be noted: dog, in vivo. Put shortly:
as §4

Data set [9] is described as follows: Maximum observed concentration in oral (5 mg/kg) fed dogs. The settings on record: dog, in vivo. Set-up: dose 5 mg/kg, route oral. The format is ADME, organism-based, Canis lupus familiaris. Put shortly: as §4
Data set [10] in a line: Absolute oral bioavailability in oral (5 mg/kg) fasted dogs. The format is ADME, organism-based, Canis lupus familiaris. The settings on record: dog, in vivo. In a few lines:
as §4

Data set [11] can be described thus: Absolute oral bioavailability in oral (5 mg/kg) fed dogs. The format is ADME, organism-based, Canis lupus familiaris. The settings on record: dog, in vivo. In a few lines:
as §4

The nature of data set [12]: Mean of apparent terminal phase elimination half-life after intravenous administration of 2.5 mg/kg in dogs. The class given is ADME, organism-based, Canis lupus familiaris. To be noted: dog, in vivo. On the set-up: dose 2.5 mg/kg, route intravenous. Put shortly:
as §3

The nature of data set [13]: Mean of apparent terminal phase elimination half-life in oral (5 mg/kg) fasted dogs. The format is ADME, organism-based, Canis lupus familiaris. To be noted: dog, in vivo. In a few lines:
as §4

The nature of data set [14]: Mean of apparent terminal phase elimination half-life in oral (5 mg/kg) fed dogs. The class given is ADME, organism-based, Canis lupus familiaris. To be noted: dog, in vivo. In a few lines:
as §4

Data set [15] can be described thus: Time to reach maximum observed concentration in oral (5 mg/kg) fasted dogs. The class given is ADME, organism-based, Canis lupus familiaris. The settings on record: dog, in vivo. In a few lines: as §4
The nature of data set [16]: Time to reach maximum observed concentration in oral (5 mg/kg) fed dogs. The settings on record: dog, in vivo. The class given is ADME, organism-based, Canis lupus familiaris. Put shortly: as §4

Consider `COc1ccc(C(=O)/C(Cc2cc(OC)c(OC)c(OC)c2)=C(\C(=O)[O-])c2ccc3c(c2)OCO3)cc1C.[Na+]`, for which the Pressor response in the data set on Rattus norvegicus was found to be 53%. Also, the IC50 in data set [1] came out at 1.9 µM.

On to `O=C1OC(O)(c2ccc(Cl)cc2)C(Cc2ccccc2)=C1c1ccc2c(c1)OCO2` (stereo not given), for which the IC50 entry was “Not Active” in data set [2] and 27 µM in data set [3].

`COc1ccc(C(=O)/C(Cc2ccccc2)=C(\C(=O)[O-])c2cc(OC)c3c(c2)OCO3)cc1.[Na+]` showed a Pressor response in the data set with Rattus norvegicus of 76%. Inhibition in [1] was half-maximal at 15.7 µM (IC50).

Consider `COc1ccc(C2(O)OC(=O)C(c3cc(OC)c4c(c3)OCO4)=C2Cc2cc(OC)c(OC)c(OC)c2)cc1` (stereo not given), for which the IC50 in [3] came out at 0.26 µM; on Endothelin-1 receptor, 0.0005 µM. In [4], this molecule had a Selectivity of 520.

Take `CCOc1cc(CC2=C(c3ccc4c(c3)OCO4)C(=O)OC2(O)c2ccc(OC)cc2)cc(OCC)c1OCC` (stereo not given): the values for the IC50 (in [3]; on Endothelin-1 receptor) were 0.445 µM and 0.00012 µM, respectively. In [4], the Selectivity was 3700.

With `COc1ccc(C(=O)/C(Cc2ccc(NC(C)=O)cc2)=C(\C(=O)O)c2ccc3c(c2)OCO3)cc1`, it took 8.2 µM to reach half-maximal inhibition in [1] (IC50).

In turn, `COc1ccc(C(=O)/C(Cc2ccccc2)=C(\C(=O)[O-])c2ccc3c(c2)OCO3)cc1.C[N+](C)(C)CCO` showed a Pressure response in the data set on Rattus norvegicus of 80%. Also, in data set [1], the IC50 stood at 22 µM.

`COc1ccc(C2(O)OC(=O)C(c3ccc4c(c3)OCO4)=C2Cc2ccc(OC)c(OC)c2OC)cc1` (stereo not given): the figures for the IC50 (in data set [3]; at Endothelin-1 receptor) were 2 µM and 0.012 µM, respectively.

For `COc1ccc(C2(O)OC(=O)C(c3ccc4c(c3)OCO4)=C2Cc2cccc3ccccc23)cc1` (stereo not given), the IC50 in data set [3] was greater than 2.5 µM; at Endothelin-1 receptor, 0.018 µM.

As to `COc1ccc(C2(O)OC(=O)C(c3ccc4c(c3)OCO4)=C2Cc2ccccc2)cc1OC` (stereo not given), the IC50 in data set [3] turned out to be 18 µM; at Endothelin-1 receptor, 0.011 µM.

As to `COC(=O)c1ccc(C2(O)OC(=O)C(c3ccc4c(c3)OCO4)=C2Cc2ccccc2)cc1` (stereo not given), the figures for the IC50 (in [3]; at Endothelin-1 receptor) were greater than 2.5 µM and 0.4 µM, respectively.

As for `COc1ccc(C2(O)OC(=O)C(c3ccc4c(c3)OCO4)=C2Cc2cccc(OC)c2)cc1` (stereo not given), the IC50 was determined as 0.26 µM in [3] and 0.003 µM on Endothelin-1 receptor.

For `COc1ccc(C2(O)OC(=O)C(c3ccc4c(c3)OCO4)=C2Cc2cc(OC)c(OC)c(OC)c2)cc1C` (stereo not given), the IC50 in data set [3] stood at 0.24 µM; on Endothelin-1 receptor it was 0.0005 µM. In addition, the Selectivity in [4] worked out at 480.

In the case of `O=C1OC(O)(c2ccc(C(=O)O)cc2)C(Cc2ccccc2)=C1c1ccc2c(c1)OCO2` (stereo not given), the IC50 in data set [3] is greater than 2.5 µM; on Endothelin-1 receptor it was greater than 25 µM.

As for `COc1ccc(C2(O)OC(=O)C(c3cc(OC)c(OC)c(OC)c3)=C2Cc2ccccc2)cc1` (stereo not given), the IC50 in data set [3] stood at 1.6 µM; on Endothelin-1 receptor it was 1.3 µM.

`COc1ccc(C2(O)OC(=O)C(c3ccc4c(c3)OCO4)=C2Cc2cccc(C(=O)O)c2)cc1` (stereo not given): the IC50 was greater than 2.5 µM in data set [3] and 0.05 µM on Endothelin-1 receptor.

For the molecule `COc1ccc(C(=O)/C(Cc2cc(OC)c(OC)c(OC)c2)=C(\C(=O)O)c2cc(OC)c3c(c2)OCO3)cc1C`, 0.068 µM corresponded to half-maximal inhibition in data set [1] (IC50).

As for `COc1cccc(C2(O)OC(=O)C(c3ccc4c(c3)OCO4)=C2Cc2ccccc2)c1` (stereo not given), the IC50 was 18 µM in data set [3] and 0.5 µM on Endothelin-1 receptor.

On to `COc1ccc(C2(O)OC(=O)C(c3ccc4c(c3)OCO4)=C2Cc2cc(OC)c(OC)c(OC)c2)cc1` (stereo not given) [PD-156707], for which the values for the AUC(0-inf) in [5], in [6] and in data set [7] were 1.5 µg·h/mL, 2 µg·h/mL and 0.59 µg·h/mL, respectively. Besides, the figures for the Cmax in data set [8] and in [9] were 1.52 µg/mL and 0.48 µg/mL, respectively. For the same molecule, the bioavailability in [10] was determined as 67%; in data set [11], 20%. The half-life in [12] was 0.62 h; in data set [13], 1.2 h; in [14], 1.9 h. The Tmax in [15] was 0.69 h; in data set [16], 2.5 h.

Take `COc1ccc(C2(O)OC(=O)C(c3ccc4c(c3)OCO4)=C2CC2CCCCC2)cc1` (stereo not given): the IC50 worked out at 0.225 µM in data set [3] and 0.013 µM on Endothelin-1 receptor.

With `COc1ccc(C2(O)OC(=O)C(c3ccc4c(c3)OCO4)=C2Cc2ccc(N(C)C)cc2)cc1` (stereo not given), the IC50 in [3] turned out to be 1.8 µM; at Endothelin-1 receptor it was 0.028 µM.

`COc1ccc(C2(O)OC(=O)C(c3ccc4c(c3)OCO4)=C2Cc2cc(OC)c3c(c2)OCO3)cc1` (stereo not given): the IC50 stood at 16 µM in [3] and 0.014 µM on Endothelin-1 receptor.
